Assay results published in ChEMBL document CHEMBL3997810, “A Novel Potent Anticancer Compound Optimized from a Natural Oridonin Scaffold Induces Apoptosis and Cell Cycle Arrest through the Mitochondrial Pathway” (J Med Chem, 2017).
pIC50: −log10 of the molar value. Calls of active or inactive are those of the source. The rule behind the calls is not given here.

Experiments:
Mus musculus [1] = assay: Cardiotoxicity in Balb/c nude mouse xenografted with human MCF7 cells assessed as morphological changes in heart at 20 mg/kg/day, iv for 4 weeks by hematoxylin and eosin staining based microscopic method; type: toxicity, organism-based; settings: in vivo, 672 h
In short: (§1)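 Male BALB/c nude mice (6 weeks old) carrying subcutaneous MCF-7 xenografts (1 × 10^6 cells). Dosed iv 20 mg/kg daily for 28 days in 10% DMF/2% poloxamer/88% saline; six mice per group. Organs then fixed in 4% paraformaldehyde, paraffin-embedded, cut at 5 μm, stained with Harris hematoxylin and eosin-phloxine, and examined by light microscopy.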

[2] = Antiproliferative activity against human KB/CP4 cells after 48 hrs by MTT assay; type: functional, cell-based; settings: KB/CP4, 48 h
In short: (§2)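 Colorimetric MTT assay. KB-3-1, NCI-H460 and Bel-7404 cells were seeded at 4000 cells/well; resistant KB/CP4, NCI-H460/MX20 and Bel-7404/CP20 were seeded at 7000 cells/well. Cells were pre-incubated 24 h at 37 °C, 5% CO2, then exposed to a compound concentration series for 48 h with DMSO ≤0.25%. Absorbance read at 570 nm. Quadruplicate wells, three repeats; means ± SD.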

Mus musculus [3] = assay: Nephrotoxicity in Balb/c nude mouse xenografted with human MCF7 cells assessed as morphological changes in kidney at 20 mg/kg/day, iv for 4 weeks by hematoxylin and eosin staining based microscopic method; type: toxicity, organism-based; settings: in vivo, 672 h
In short: (§3)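 Male BALB/c nude mice aged six weeks received 1 × 10^6 MCF-7 cells subcutaneously in the right flank. After 7 d they were randomized and dosed 20 mg/kg iv once daily in 10% DMF/2% poloxamer/88% saline; saline control. Heart, liver, spleen, lung and kidney were fixed in 4% paraformaldehyde, paraffin-embedded, sectioned at 5 μm, H&E stained and examined microscopically.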

[4] = Antiproliferative activity against human NCI-H460/MX20 cells after 48 hrs by MTT assay; type: functional, cell-based; settings: NCI-H460/MX20, 48 h; in short: as §2
Mus musculus [5] = assay: Toxicity in Balb/c nude mouse xenografted with human MCF7 cells assessed as changes in body weight at 20 mg/kg/day, iv for 4 weeks measured once in 2 days during compound dosing; type: organism-based; settings: in vivo
In short: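 Mice received 1 × 10^6 tumor cells subcutaneously in the right flank: MCF-7 in male BALB/c nude mice aged six weeks, H22 in male ICR mice aged five weeks. After 7 d they were randomized (six or eight per group). Dosing was 20 mg/kg iv daily in 10% DMF/2% poloxamer/88% saline for 21 or 28 days; saline control. Body weight was recorded every 2 days.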

[6] = Selectivity ratio of IC50 for human KB/CP4 cells to IC50 for human KB-3-1 cells
Mus musculus [7] = assay: Toxicity in Balb/c nude mouse xenografted with human MCF7 cells assessed as morphological changes in lungs at 20 mg/kg/day, iv for 4 weeks by hematoxylin and eosin staining based microscopic method; type: organism-based; settings: in vivo, 672 h; in short: as §3
Mus musculus [8] = assay: Hepatotoxicity in Balb/c nude mouse xenografted with human MCF7 cells assessed as morphological changes in liver at 20 mg/kg/day, iv for 4 weeks by hematoxylin and eosin staining based microscopic method; type: toxicity, organism-based; settings: in vivo, 672 h; in short: as §1
K562 = assay: Antiproliferative activity against human K562 cells after 72 hrs by MTT assay; type: functional, cell-based; settings: K562, 72 h
In short: (§4)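 MGC-803 and MCF-7 cells grown in DMEM (MCF-7 with 1× NEAA); Bel-7402 and K562 grown in RPMI 1640; all media with 10% FBS. Cells seeded at 3500/well, pre-incubated 24 h, then exposed to compounds in fresh medium (DMSO ≤0.25%) for 72 h at 37 °C. MTT read-out at 570 nm. Quadruplicate wells, repeated three times; means ± SD (n = 3).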

MGC-803 = assay: Antiproliferative activity against human MGC803 cells after 72 hrs by MTT assay; type: functional, cell-based; settings: MGC-803, 72 h; in short: as §4
[9] = Antiproliferative activity against human BEL7404/CP20 cells after 48 hrs by MTT assay; type: functional, cell-based; settings: BEL7404/CP20, 48 h; in short: as §2
MCF7 [10] = assay: Antiproliferative activity against human MCF7 cells after 72 hrs by MTT assay; type: functional, cell-based; settings: MCF7, 72 h; in short: as §4
MCF7 [11] = assay: Antitumor activity against human MCF7 cells xenografted in Balb/c nude mouse assessed as tumor growth inhibition at 20 mg/kg/day, iv for 4 weeks relative to control; type: functional; settings: 672 h, read-out: TGI
In short: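 Six-week-old male BALB/c nude mice received 1 × 10^6 MCF-7 cells subcutaneously in the right flank. After 7 d of tumor growth, mice were randomized into groups of six. Dosing was 20 mg/kg iv once daily for 28 days in 10% DMF/2% poloxamer/88% saline. Tumor volume (L × W²/2) and body weight were recorded every 2 days. Inhibition = (1 − mean treated/control tumor weight) × 100%.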

Mus musculus [12] = assay: Toxicity in Balb/c nude mouse xenografted with human MCF7 cells assessed as morphological changes in spleen at 20 mg/kg/day, iv for 4 weeks by hematoxylin and eosin staining based microscopic method; type: organism-based; settings: in vivo, 672 h; in short: as §3
Bel-7402 [13] = assay: Antiproliferative activity against human Bel7402 cells after 72 hrs by MTT assay; type: functional, cell-based; settings: Bel-7402, 72 h; in short: as §4
Bel-7402 [14] = assay: Antiproliferative activity against human Bel7402 cells at 1 uM after 72 hrs by MTT assay; type: functional, cell-based
MCF7 [15] = assay: Cytotoxicity against human MCF7 cells at 10 to 50 uM after 24 hrs by LDH assay; type: functional, cell-based
In short: (§5)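 Membrane integrity assay on MCF-7 and Bel-7402 cells seeded at ~5 × 10^3 per well for 24 h, then given compounds at 10, 20 or 50 μM. Culture medium collected and assayed with CytoTox-ONE LDH reagent for 10 min, followed by stop solution. Fluorescence read at Ex 560/Em 590 nm. Expressed as percentage of unstimulated cells.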

BEL-7404 tumor cell line = assay: Antiproliferative activity against human Bel7404 cells after 48 hrs by MTT assay; type: functional, cell-based; settings: BEL-7404, 48 h; in short: as §2
NCI-H460 = assay: Antiproliferative activity against human NCI-H460 cells after 48 hrs by MTT assay; type: functional, cell-based; settings: NCI-H460, 48 h; in short: as §2
KB 3-1 = assay: Antiproliferative activity against human KB-3-1 cells after 48 hrs by MTT assay; type: functional, cell-based; settings: KB 3-1, 48 h; in short: as §2
Bel-7402 [16] = assay: Cytotoxicity against human Bel7402 cells at 10 to 50 uM after 24 hrs by LDH assay; type: functional, cell-based; in short: as §5
[17] = Selectivity ratio of IC50 for human L02 cells to IC50 for human Bel7402 cells

With C=C1C(=O)[C@]23[C@H](O)[C@H]1CC[C@H]2[C@]12C=CCC(C)(C)[C@H]1[C@H](O)[C@]3(O)OC2 the Activity (Mus musculus [1]) was “Non-Toxic”, the pIC50 [2] was 5.53 and the Activity (Mus musculus [3]) was “Non-Toxic”. The pIC50 [4] was 4.96, the Activity (Mus musculus [5]) was “Non-Toxic” and the “Ratio IC50” value [6] was <1. The Activity (Mus musculus [7]) was “Non-Toxic”, the Activity (Mus musculus [8]) was “Non-Toxic” and the pIC50 (K562) was 6.66. It also gave a pIC50 (MGC-803) of 5.91, a pIC50 [9] of 5.30 and a pIC50 (MCF7 [10]) of 5.70. The inhibition in vivo at 20 mg/kg/day (MCF7 [11]) was 61.6%, the Activity (Mus musculus [12]) was “Non-Toxic” and the pIC50 (Bel-7402 [13]) was 5.80. The Activity (Bel-7402 [14]) was “Active”, the Activity (MCF7 [15]) was “inactive” and the pIC50 (BEL-7404 tumor cell line) was 5.41. For the same molecule, the pIC50 (NCI-H460) was 5.57, the pIC50 (KB 3-1) was 5.29 and the Activity (Bel-7402 [16]) was “inactive”.

For C=C1C(=O)[C@]23[C@H](O)[C@H]1CC[C@H]2[C@@]12CO[C@]3(O)[C@@H](O)[C@@H]1C(C)(C)CC[C@@H]2O [ORIDONIN], the Activity (Mus musculus [1]) was “Non-Toxic”, the pIC50 [2] was 4.97 and the Activity (Mus musculus [3]) was “Non-Toxic”. The pIC50 [4] was 4.59, the Activity (Mus musculus [5]) was “Non-Toxic” and the Activity (Mus musculus [7]) was “Non-Toxic”. For the same molecule, the Activity (Mus musculus [8]) was “Non-Toxic”, the pIC50 (K562) was 5.36 and the pIC50 (MGC-803) was 5.04. The pIC50 [9] was 4.77, the pIC50 (MCF7 [10]) was 4.75 and the inhibition in vivo at 20 mg/kg/day (MCF7 [11]) was 58.9%. The Activity (Mus musculus [12]) was “Non-Toxic”, the pIC50 (Bel-7402 [13]) was 5.27 and the Activity (MCF7 [15]) was “inactive”. For the same molecule, the “Ratio IC50” value [17] was 6, the pIC50 (BEL-7404 tumor cell line) was 4.75 and the pIC50 (NCI-H460) was 4.69. For the same molecule, the pIC50 (KB 3-1) was 4.88 and the Activity (Bel-7402 [16]) was “inactive”.

For C=C1C(=O)[C@]23[C@H](O)[C@H]1CC[C@H]2[C@]12C=CC(=O)C(C)(C)[C@H]1[C@H](O)[C@]3(O)OC2, the pIC50 [2] was 4.79, the pIC50 [4] was 4.27 and the “Ratio IC50” value [6] was <1. For the same molecule, the pIC50 (K562) was 5.55, the pIC50 (MGC-803) was 5.25 and the pIC50 [9] was 4.82. The pIC50 (MCF7 [10]) was 4.95, the pIC50 (Bel-7402 [13]) was 5.46 and the Activity (Bel-7402 [14]) was “Active”. For the same molecule, the Activity (MCF7 [15]) was “inactive”, the pIC50 (BEL-7404 tumor cell line) was 4.79 and the pIC50 (NCI-H460) was 4.72. For the same molecule, the pIC50 (KB 3-1) was 4.78 and the Activity (Bel-7402 [16]) was “inactive”.

In the case of C=C1C(=O)[C@]23[C@H](OC(=O)c4cccc(C)c4)[C@H]1CC[C@H]2[C@]12C=CCC(C)(C)[C@H]1[C@H](O)[C@]3(O)OC2, the pIC50 [2] was 6.00, the pIC50 [4] was 4.85 and the “Ratio IC50” value [6] was <1. For the same molecule, the pIC50 (K562) was 5.90, the pIC50 (MGC-803) was 5.99 and the pIC50 [9] was 5.47. The pIC50 (MCF7 [10]) was 6.74, the pIC50 (Bel-7402 [13]) was 6.35 and the “Ratio IC50” value [17] was 14.58. It also gave a pIC50 (BEL-7404 tumor cell line) of 5.18, a pIC50 (NCI-H460) of 5.61 and a pIC50 (KB 3-1) of 5.21.

Molecule O=P1(N(CCCl)CCCl)NCCCO1 (stereo not drawn) [CYCLOPHOSPHAMIDE ANHYDROUS] has an inhibition in vivo at 20 mg/kg/day (MCF7 [11]) of 64.6%.
